Test [1] addresses T1, DNA topoisomerase 1 (Homo sapiens) (UniProt P11387).
T1 sequence (whole entry): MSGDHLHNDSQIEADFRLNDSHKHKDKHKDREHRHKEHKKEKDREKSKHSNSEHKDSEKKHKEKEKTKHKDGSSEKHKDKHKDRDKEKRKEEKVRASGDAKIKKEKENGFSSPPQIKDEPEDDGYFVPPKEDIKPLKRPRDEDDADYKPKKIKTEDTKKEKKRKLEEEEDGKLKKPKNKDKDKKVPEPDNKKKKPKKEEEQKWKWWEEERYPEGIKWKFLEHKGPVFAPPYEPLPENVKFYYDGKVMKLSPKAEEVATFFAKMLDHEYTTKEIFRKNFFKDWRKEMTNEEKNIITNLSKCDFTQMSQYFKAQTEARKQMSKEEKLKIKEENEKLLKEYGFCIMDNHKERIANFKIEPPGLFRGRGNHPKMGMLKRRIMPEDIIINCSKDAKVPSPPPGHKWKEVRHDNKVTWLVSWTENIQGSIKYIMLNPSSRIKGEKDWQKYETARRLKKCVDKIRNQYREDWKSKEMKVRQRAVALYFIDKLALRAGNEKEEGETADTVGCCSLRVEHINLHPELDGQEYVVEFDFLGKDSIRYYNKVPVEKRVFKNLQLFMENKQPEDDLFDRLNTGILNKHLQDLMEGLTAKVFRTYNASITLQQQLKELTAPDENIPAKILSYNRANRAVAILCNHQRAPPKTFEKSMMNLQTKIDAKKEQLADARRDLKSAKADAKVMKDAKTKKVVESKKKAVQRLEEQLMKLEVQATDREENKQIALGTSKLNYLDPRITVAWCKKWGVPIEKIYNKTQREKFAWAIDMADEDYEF
The experiment in a line: Inhibition of DNA topoisomerase 1-mediated supercoiled DNA relaxation at 0.1 mg/mL by agarose gel electrophoresis. The essentials: (§1)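 Relaxation assay with 500 ng supercoiled pBR322 DNA as substrate and 1 unit topo I. Reactions were run with or without compound, with camptothecin as reference, for 30 min at 37 °C.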

The subject of test [2] is SNU-638. The test is described as follows: Cytotoxicity against human SNU638 cells by sulforhodamine B assay. (Sulforhodamine B stains cellular protein and so reports cell mass.)
Test [3] deals with T1, DNA topoisomerase 1 (Homo sapiens). The test is described as follows: Inhibition of DNA topoisomerase 1 relative to 0.1 uM camptothecin. The essentials:
as §1

The test system of test [4] is HL-60. The experiment in a line: Cytotoxicity against human HL60 cells by MTT assay. Type of test: functional, cell-based. (In general: Tetrazolium assays rely on reduction of a dye to a coloured formazan, in cell work by metabolically active cells.)
Test [5] relates to A549. The experiment in a line: Cytotoxicity against human A549 cells by sulforhodamine B assay.
In test [6] the test system is Col2. The experiment in a line: Cytotoxicity against human Col2 cells by sulforhodamine B assay.
The subject of test [7] is HT-1080. The test is described as follows: Cytotoxicity against human HT1080 cells by sulforhodamine B assay.
The subject of test [8] is SK-MEL-2. The experiment in a line: Cytotoxicity against human SK-MEL-2 cells at 0.001 mg/ml. Type of test: functional, cell-based.

The values below come from ChEMBL document CHEMBL1681779, “Design, synthesis and docking study of 5-amino substituted indeno[1,2-c]isoquinolines as novel topoisomerase I inhibitors” (Bioorg Med Chem, 2011).

The source made the active and inactive calls. No cut-off for these calls is given here.

As a reminder, the IC50 is the concentration needed to halve the response being measured. On to `CCN1CCN(c2nc3c(c4ccccc24)C(=O)c2ccccc2-3)CC1`, for which the inhibition entry in test [1] and in test [3] was “Active” throughout. For the same compound, the IC50 in test [2] came out at 5.85 µM; in test [4] it was 4.21 µM; in test [5], 7.1 µM; in test [6], 6.45 µM; in test [7], 1.23 µM.
Regarding `CN1CCN(c2nc3c(c4ccccc24)Cc2ccccc2-3)CC1`, the inhibition entry in test [1] was “Active”. The IC50 in test [2] turned out to be 19.8 µM; in test [4] it was 5.87 µM; in test [5], 11.4 µM; in test [6] it was 10.1 µM; in test [7], 3.85 µM.
In the case of `CCCCNc1nc2c(c3ccccc13)C(=O)c1ccccc1-2`, the 50% inhibitory concentration (IC50) is over 100 µM in test [2]; over 100 µM in test [4]; over 100 µM in test [5]; over 100 µM in test [6]; 48.2 µM in test [7].
`O=C1c2ccccc2-c2nc(N3CCNCC3)c3ccccc3c21`: the inhibition entry in test [1] and in test [3] was “Active” in each case. Also, the half-maximal inhibitory concentration (IC50) in test [2] stood at 8.25 µM; in test [4] it was 4.68 µM; in test [5] it was 8.52 µM; in test [6] it was 7.99 µM; in test [7], 2.01 µM.
On to `CC1c2ccccc2-c2c1c1ccccc1c(=O)n2C` (stereo unspecified), for which, in test [8], the result was Active.
For `CC(=O)OC1c2ccccc2-c2nc(N3CCOCC3)c3ccccc3c21` (stereo unspecified), the half-inhibitory concentration (IC50) in test [2] was determined as 6.99 µM; in test [4] it was 15.9 µM; in test [5], 8.3 µM; in test [6], 7.87 µM; in test [7], 58.3 µM.
For `CN1CCCN(c2nc3c(c4ccccc24)C(=O)c2ccccc2-3)CC1`, the inhibition result in test [1] and in test [3] was “Active” each time. Besides, the half-inhibitory concentration (IC50) in test [2] was 1.36 µM; in test [4], 1.28 µM; in test [5], 1.05 µM; in test [6], 0.27 µM; in test [7], 0.54 µM.
`c1ccc2c(c1)Cc1c-2nc(N2CCOCC2)c2ccccc12`: in test [1], the inhibition result is “Active”. For the same compound, the IC50 amounted to 2.58 µM in test [2]; 8.65 µM in test [4]; 5.69 µM in test [5]; 4.42 µM in test [6]; 1.24 µM in test [7].
`CN1CCN(c2nc3c(c4ccccc24)C(C)(O)c2ccccc2-3)CC1` (stereo unspecified): the IC50 in test [2] amounted to 58.2 µM; in test [4] it was 79.9 µM; in test [5], 92.5 µM; in test [6], 58 µM; in test [7], 22.2 µM.
Turning to `CCN1CCN(c2nc3c(c4ccccc24)Cc2ccccc2-3)CC1`, the inhibition result in test [1] was “Active”. Also, the IC50 came out at 3.25 µM in test [2]; 9.98 µM in test [4]; 8.19 µM in test [5]; 7.74 µM in test [6]; 19 µM in test [7].
`NCCNc1nc2c(c3ccccc13)C(=O)c1ccccc1-2`: the half-inhibitory concentration (IC50) in test [2] was determined as 1.68 µM; in test [4], 10.4 µM; in test [5], 0.85 µM; in test [6], 1.43 µM; in test [7] it was 9.6 µM. For the same compound, the inhibition entry in test [3] was “Active”.
With `O=C1c2ccccc2-c2nc(N3CCOCC3)c3ccccc3c21`, the 50% inhibitory concentration (IC50) in test [2] was over 100 µM; in test [4], over 100 µM; in test [5], over 100 µM; in test [6] it was 96.9 µM; in test [7], 69.2 µM.
Consider `CCCCNc1nc2c(c3ccccc13)Cc1ccccc1-2`, for which the inhibition result in test [1] is “Active”. Moreover, the 50% inhibitory concentration (IC50) in test [2] was found to be 22.2 µM; in test [4], 19.6 µM; in test [5], 27.7 µM; in test [6], 75.2 µM; in test [7], 4.39 µM.
For `CCCCCCC1(O)c2ccccc2-c2nc(N3CCN(C)CC3)c3ccccc3c21` (stereo unspecified), the concentration for half-maximal inhibition (IC50) in test [2] is 12.4 µM; in test [4], 8.55 µM; in test [5], 7.21 µM; in test [6], 6.24 µM; in test [7], 2.57 µM. Moreover, the inhibition entry in test [3] is “Active”.
As to `CN1CCN(c2nc3c(c4ccccc24)C(=O)c2ccccc2-3)CC1`, the inhibition entry in test [1] and in test [3] was “Active” in each case. Moreover, the half-inhibitory concentration (IC50) in test [2] amounted to 7.98 µM; in test [4], 6.35 µM; in test [5], 8.19 µM; in test [6] it was 7.77 µM; in test [7] it was 5.36 µM.
On to `CCN1CCN(c2nc3c(c4ccccc24)C(O)c2ccccc2-3)CC1` (stereo unspecified), for which the IC50 in test [2] was 18.9 µM; in test [4], 29.4 µM; in test [5] it was 20.9 µM; in test [6], 19.2 µM; in test [7] it was 8.66 µM.
Turning to `CN1CCN(c2nc3c(c4ccccc24)C(O)c2ccccc2-3)CC1` (stereo unspecified), the IC50 worked out at 9.01 µM in test [2]; 13.4 µM in test [4]; 18.1 µM in test [5]; 28.3 µM in test [6]; 4.87 µM in test [7].
On the same counts, the results for `OC1c2ccccc2-c2nc(N3CCOCC3)c3ccccc3c21` (stereo unspecified) are over 100 µM, 99.2 µM, 93.3 µM, over 100 µM and over 100 µM.
Consider `CN1CCCN(c2nc3c(c4ccccc24)Cc2ccccc2-3)CC1`, for which the inhibition entry in test [1] was “Active”. The half-inhibitory concentration (IC50) was determined as 8.24 µM in test [2]; 3.33 µM in test [4]; 5.46 µM in test [5]; 2.13 µM in test [6]; 0.25 µM in test [7].
